Data set [1] has as its target Serotonin N-acetyltransferase (Ovis aries) (UniProt Q29495). Kind of data set: Inhibition of ovine AANAT in presence of Triton X-100 at 25 uM by spectrophotometric assay.
For data set [2] the target is unchanged. Kind of data set: Inhibition of ovine AANAT at 25 uM by spectrophotometric assay.
The target is the same in data set [3]. Briefly: Inhibition of ovine AANAT at 25 uM by alpha-KD-coupled spectrophotometric assay.
The target in data set [4] is T1, Serotonin N-acetyltransferase (Ovis aries, UniProt Q29495). Kind of data set: Inhibition of ovine AANAT by spectrophotometric assay.
T1 sequence (Q29495 whole entry): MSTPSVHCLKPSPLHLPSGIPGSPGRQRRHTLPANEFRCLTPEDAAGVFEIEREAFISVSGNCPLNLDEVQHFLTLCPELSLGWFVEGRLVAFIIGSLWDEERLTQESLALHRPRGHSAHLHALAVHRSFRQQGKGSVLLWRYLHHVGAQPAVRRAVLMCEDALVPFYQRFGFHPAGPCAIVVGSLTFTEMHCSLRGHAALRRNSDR
The target of data set [5] is Serotonin N-acetyltransferase (Ovis aries) (UniProt Q29495). The conditions noted are these: at 100 µM.
Serotonin N-acetyltransferase (Ovis aries), sequence (Q29495 whole entry): as above
Data set [6] has the same target. The conditions noted are these: at 100 µM. The source holds these as a separate data set.
Data set [7] has the same target. The conditions noted are these: at 100 µM. The source holds these as a separate data set.
The target is the same in data set [8]. The conditions noted are these: at 100 µM. This is another data set of the same source.
The nature of data set [9]: Inhibition of melatonin biosynthesis in rat pinealocytes. The data set is classed as functional, cell-based.
Data set [10] deals with Histone acetyltransferase KAT2B (Homo sapiens) (UniProt Q92831). Kind of data set: Inhibition of PCAF HAT at 50 uM. The procedure, abridged:
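Radioactive HAT assay on purified PCAF HAT catalytic domain (10 nM), with histone H3 residues 1-20 (10 μM) as substrate, in 50 mM Tris-HCl pH 8.0, 1 mM DTT, 0.1 mM EDTA, 50 μg/mL BSA, 3.3% DMSO, 30 °C. Inhibitor tested at 0-50 μM. Started with 20 μM [14C]-AcCoA and quenched after 5 min. Gel separation, phosphorimaging against [14C]-BSA standard, no-enzyme background subtracted, duplicates.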

For data set [11], the target named is T1, Serotonin N-acetyltransferase. Briefly: Inhibition of ovine AANAT by TLC-based radioactive assay.
Data set [12] is described as follows: Toxicity in rat pinealocytes. It counts as cell-based. To be noted: in vitro.
Data set [13] deals with Serotonin N-acetyltransferase (Ovis aries) (UniProt Q29495). Kind of data set: Inhibition of ovine AANAT at 25 uM by radioactive assay.

Activity calls are given as the source filed them. The rule behind the calls is not given here.

Histone acetyltransferase KAT2B (Homo sapiens), sequence (Q92831 whole entry, looked up, the tested form may be a part): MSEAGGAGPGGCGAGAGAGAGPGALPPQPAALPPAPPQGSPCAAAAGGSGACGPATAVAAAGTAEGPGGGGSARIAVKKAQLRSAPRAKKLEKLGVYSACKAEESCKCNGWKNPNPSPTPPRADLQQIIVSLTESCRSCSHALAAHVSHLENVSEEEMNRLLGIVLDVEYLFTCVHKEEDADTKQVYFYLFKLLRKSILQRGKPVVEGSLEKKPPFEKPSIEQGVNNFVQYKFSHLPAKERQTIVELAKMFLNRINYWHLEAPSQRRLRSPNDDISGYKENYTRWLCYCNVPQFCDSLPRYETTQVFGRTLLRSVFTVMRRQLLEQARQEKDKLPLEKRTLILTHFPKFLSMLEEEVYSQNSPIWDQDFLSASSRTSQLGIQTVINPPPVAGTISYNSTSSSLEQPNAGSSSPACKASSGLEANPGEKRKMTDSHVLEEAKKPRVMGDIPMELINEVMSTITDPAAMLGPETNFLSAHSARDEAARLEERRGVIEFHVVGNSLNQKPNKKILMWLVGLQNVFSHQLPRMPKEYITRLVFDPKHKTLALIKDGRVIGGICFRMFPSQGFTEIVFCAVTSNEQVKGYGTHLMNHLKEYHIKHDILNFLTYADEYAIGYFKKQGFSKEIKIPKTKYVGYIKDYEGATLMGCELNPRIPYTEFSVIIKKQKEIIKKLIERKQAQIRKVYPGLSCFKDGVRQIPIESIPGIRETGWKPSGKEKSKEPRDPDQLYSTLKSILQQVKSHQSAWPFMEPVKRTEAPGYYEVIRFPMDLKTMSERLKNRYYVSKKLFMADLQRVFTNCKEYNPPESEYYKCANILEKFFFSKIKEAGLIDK

As for `O=C(O)CCCN1C(=O)/C(=C2/C(=O)Nc3ccc(Br)cc32)SC1=S`, the inhibition (in general, the percentage by which the read-out fell short of the control) in data set [1] was determined as 41%; in [2], 52%; in [3], 21%.
With `O=C(CN1C(=O)C(C2SC(=S)N(CCS(=O)(=O)O)C2=O)c2ccccc21)Nc1ccccc1` (stereo not given), the IC50 (usually the concentration that gives 50% inhibition) in [4] is 15.8 µM. The inhibition in data set [5] was 99%; in [6], 70%; in data set [7] it was 80%; in data set [8] it was 99%.
As to `CCOc1ccc(C(=O)CC(=O)Nc2ccc(S(=O)(=O)F)cc2)cc1OC`, the inhibition in [5] was 31%; in [6], 79%; in [7], 100%; in data set [8] it was 98%.
Take `O=C(O)CCCCCN1C(=O)/C(=C2/C(=O)N(CC(=O)O)c3ccc(Br)cc32)SC1=S`: the inhibition in [1] was determined as 55%; in [2] it was 43%; in [3] it was 11%.
In the case of `COC(=O)Nc1ccc(S(=O)(=O)Nc2cc(OC)nc(OC)n2)cc1`, the inhibition in data set [7] stood at 24%; in [8], 42%.
On to `O=C(O)COc1ccc(/C=N/NC(=O)c2ccc(OCc3ccccc3)cc2)cc1`, for which, in [4], the IC50 turned out to be 402 µM. For the same compound, the inhibition in data set [5] is 74%.
`O=C(COc1ccc([N+](=O)[O-])cc1)N/N=C/c1ccccc1COc1ccccc1`: the inhibition in data set [7] was 11%; in data set [8], 40%.
Turning to `COc1ccc(/N=N/c2ccc(S(=O)(=O)O)cc2)cc1`, the figures for the inhibition in data set [6], in [7] and in data set [8] were 28%, 60% and 65%, respectively.
For the compound `Cc1ccc(CN2C(=O)C(C3SC(=S)N(CCS(=O)(=O)O)C3=O)c3ccccc32)cc1` (stereo not given), the IC50 in data set [4] worked out at 25.2 µM. The inhibition in [5] amounted to 99%; in [6], 54%; in data set [7] it was 98%; in data set [8] it was 84%.
Turning to `O=C(O)CCCCCN1C(=O)C(C2C(=O)Nc3ccccc32)SC1=S` (stereo not given), the IC50 in [4] stood at 52.9 µM. Besides, the inhibition is 94% in data set [5], 78% in data set [6], 83% in data set [7] and 100% in [8].
Take `O=C(O)CCCCCN1C(=O)C(C2C(=O)N(Cc3ccc(F)cc3)c3ccccc32)SC1=S` (stereo not given): the results for the IC50 in data set [4], in data set [9] and in data set [11] were 45.2 µM, 100 µM and 11.1 µM, respectively. In [10], the outcome was inactive. In data set [12], the Activity entry was “Non-toxic”. Further, the inhibition worked out at 98% in data set [5], 66% in data set [6], 74% in [7] and 81% in data set [8].
Turning to `CCc1ccc(/C=N/c2c(C)n(C)n(-c3ccccc3)c2=O)cc1`, the inhibition in data set [1] was determined as 61%; in [2], 70%; in data set [13], 0%; in data set [3] it was 47%.
Turning to `COc1ccc(NC(=O)CN2C(=O)/C(=C3\SCN(CCS(=O)(=O)O)C3=O)c3ccccc32)cc1`, the inhibition in data set [1] stood at 41%; in [2], 52%; in data set [13], 0%; in [3], 56%.
For the compound `O=C1CC(CC(=O)N/N=C/c2c(O)ccc3ccccc23)=NN1`, the inhibition in data set [7] worked out at 23%; in data set [8] it was 50%.
For `CC(C)Oc1ccc(C(=O)CC(=O)Nc2ccc(S(=O)(=O)F)cc2)cc1`, the inhibition amounted to 59% in data set [1], 43% in data set [2] and 0% in data set [3].
With `COc1ccc(/C=N/c2ccc(CC(=O)O)cc2)cc1`, the inhibition stood at 13% in [5], 64% in data set [6], 30% in data set [7] and 41% in data set [8].

The values above are taken from ChEMBL document CHEMBL1137607, “De novo discovery of serotonin N-acetyltransferase inhibitors” (J Med Chem, 2007).
